Laboratory results taken from ChEMBL document CHEMBL4673407, “Fragment-Based Discovery of Novel Allosteric MEK1 Binders” (ACS Med Chem Lett, 2021).

Assays:
[1] = Octanol-water partition coefficient, log D of the compound at pH 7.4 by shake flask method; type: physicochemical
[2] = target: T1, Dual specificity mitogen-activated protein kinase kinase 1 (Homo sapiens, UniProt Q02750); experiment: Binding affinity to full length biotinylated 6His/Avi-tagged/Tev-fused human MEK1 expressed in Escherichia coli in presence of AMP-PNP by SPR assay
T1 sequence (Q02750 whole entry, the tested form may be a part): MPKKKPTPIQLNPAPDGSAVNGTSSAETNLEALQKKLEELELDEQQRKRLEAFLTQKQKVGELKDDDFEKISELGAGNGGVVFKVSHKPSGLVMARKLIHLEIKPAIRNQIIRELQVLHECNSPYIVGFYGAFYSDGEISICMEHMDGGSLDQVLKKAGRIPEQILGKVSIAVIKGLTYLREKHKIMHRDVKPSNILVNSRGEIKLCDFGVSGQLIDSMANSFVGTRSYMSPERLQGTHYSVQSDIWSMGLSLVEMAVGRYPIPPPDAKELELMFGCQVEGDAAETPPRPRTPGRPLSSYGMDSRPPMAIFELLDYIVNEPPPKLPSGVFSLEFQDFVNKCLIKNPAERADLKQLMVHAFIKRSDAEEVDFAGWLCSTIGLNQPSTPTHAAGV

[3] = target: T1, Dual specificity mitogen-activated protein kinase kinase 1; experiment: Binding affinity to full length biotinylated 6His/Avi-tagged/Tev-fused human MEK1 expressed in Escherichia coli in absence of AMP-PNP by SPR assay
[4] = Intrinsic clearance in rat hepatocytes; type: ADME, cell-based, Hepatocyte
How it was run: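 Rat hepatocyte stability; intrinsic clearance expressed in μL/(min 1E6) cells.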

[5] = Intrinsic clearance in human liver microsomes; type: ADME, Microsome; conditions: read-out: CLH
How it was run: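 Human liver microsomal stability; intrinsic clearance expressed in μL/(min mg).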

Row | SMILES | logD [1] | other results
1 | O=C(CC1SCCNC1=O)Nc1ccc(Cl)cc1 (stereo not drawn) | 1.8 | Kd [2]: 7.4 µM; Kd [3]: 14 µM
2 | O=C(CC1SCCNC1=O)Nc1ccc(Cl)c(Cl)c1 (stereo not drawn) | 2.3 | Kd [2]: 65 µM; Kd [3]: 87 µM
3 | O=C(c1cccnc1)c1cc2ccccc2[nH]1 | 2.3 | Kd [2]: 65 µM; Kd [3]: 59 µM
4 | CC(=O)Nc1ccc2c(C(F)(F)F)cc(=O)oc2c1 | 1.8 | 
5 | O=C(CC1SCCNC1=O)Nc1ccc(OC(F)F)cc1 (stereo not drawn) | 1.5 | 
6 | COc1cccc(NC(=O)CC2SCCNC2=O)c1 (stereo not drawn) | 1 | 
7 | CCOc1ccc(NC(=O)CC2SCCNC2=O)cc1 (stereo not drawn) | 1.3 | 
8 | O=C(CC1SCCNC1=O)Nc1ccccc1 (stereo not drawn) | 0.8 | 
9 | COc1ccc(NC(=O)CC2SCCNC2=O)cc1F (stereo not drawn) | 1.1 | 
10 | O=C(CC1SCCNC1=O)Nc1ccc(F)cc1 (stereo not drawn) | 1.2 | 
11 | COc1ccc(-c2cccc(=O)[nH]2)cc1 | 1.4 | 
12 | O=C(CC1SCCNC1=O)Nc1ccc(O)cc1 (stereo not drawn) | 0.1 | 
13 | O=C(CC1SCCNC1=O)Nc1ccc2c(c1)OCO2 (stereo not drawn) | 0.9 | 
14 | O=C(CC1SCCNC1=O)Nc1ccc(OC(F)(F)F)cc1 (stereo not drawn) |  | Kd [2]: > 1000 µM
15 | CCN(C)c1cc(-c2ccccc2O)nc2nccn12 | 2.9 | 
16 | COc1ccc(N(C)C(=O)CC2SCCNC2=O)cc1 (stereo not drawn) |  | Kd [2]: > 1000 µM
17 | COc1ccccc1NC(=O)CC1SCCNC1=O (stereo not drawn) | 0.8 | 
18 | COc1ccc(C2CC(=O)NCCS2)cc1 (stereo not drawn) | 1.6 | 
19 | O=c1[nH]ccc2nc(-c3ccccc3)cn12 | 2 | 
20 | COc1ccc(NC(=O)CC2SCCNC2=O)cc1 (stereo not drawn) | 0.8 | CLH [4]: 34 µL/min; microsomal CLint [5]: 8 µL/min/mg
